Reference: ChEMBL document CHEMBL4425113, “Chromenopyrazole, a Versatile Cannabinoid Scaffold with in Vivo Activity in a Model of Multiple Sclerosis” (J Med Chem, 2016)

Organism: Homo sapiens
Assay: Selectivity ratio of Ki for human CB2 receptor to Ki for human CB1 receptor
Settings: not given; call rule not given here

Question: For `CCCCCCC(C)(C)c1cc(O)c2c(c1)OC(C)(C)c1cnn(CC)c1-2`, which Ratio Ki is on record?
Answer: > 8000

Question: For `CCCCCCC(C)(C)c1cc(O)c2c(c1)OC(C)(C)c1cnn(-c3ccc(Cl)cc3Cl)c1-2`, which Ratio Ki is on record?
Answer: > 7500

Tested on: not listed separately
Assay: Binding affinity to PDEA modified AGP (unknown origin) at 40 uM by surface plasmon resonance method
Type: ADME
Settings: human, isolated protein

Question: Which PB does the source give for `CCCCC/C=C\C/C=C\C/C=C\C/C=C\CCCC(=O)OC(CO)CO` [2-ARACHIDONOYLGLYCEROL] here?
Answer: Active

Question: With `CCCCCCC(C)(C)c1cc(OC)c2c(c1)OC(C)(C)c1cn[nH]c1-2` as the molecule, how does the PB read?
Answer: Active

Question: With `CCCCCCC(C)(C)c1cc(OCCO)c2c(c1)OC(C)(C)c1cn(CC)nc1-2` as the molecule, how does the PB read?
Answer: Active

Question: Which PB does the source give for `CCCCC/C=C\C/C=C\C/C=C\C/C=C\CCCC(=O)NCCO` [ANANDAMIDE] here?
Answer: Active

Question: For `C=C(C)[C@@H]1CCC(C)=C[C@H]1c1c(O)cc(CCCCC)cc1O` [CANNABIDIOL], which PB is on record?
Answer: Active

Question: Which PB does the source give for `CCCCCCC(C)(C)c1cc(O)c2c(c1)OC(C)(C)c1cnn(C3CCCCC3)c1-2` here?
Answer: Active

Question: Which PB does the source give for `CCCCCCC(C)(C)c1cc2c(c3c1CCCO3)-c1c(cnn1CC)C(C)(C)O2` here?
Answer: Active

Target: T1, Cannabinoid receptor 2 (Homo sapiens, UniProt P34972)
T1 sequence (P34972 whole entry): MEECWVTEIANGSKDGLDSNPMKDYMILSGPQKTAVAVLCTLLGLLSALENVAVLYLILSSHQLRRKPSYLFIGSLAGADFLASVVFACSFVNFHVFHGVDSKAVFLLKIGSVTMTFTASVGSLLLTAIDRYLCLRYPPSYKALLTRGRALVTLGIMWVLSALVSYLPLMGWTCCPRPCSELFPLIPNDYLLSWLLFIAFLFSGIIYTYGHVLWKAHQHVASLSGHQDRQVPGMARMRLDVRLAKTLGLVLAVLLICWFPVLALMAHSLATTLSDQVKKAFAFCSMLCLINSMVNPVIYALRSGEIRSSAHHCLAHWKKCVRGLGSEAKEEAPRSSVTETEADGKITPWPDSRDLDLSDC
Assay: Displacement of [3H]-CP55940 from human CB2 receptor expressed in HEK293 cell membranes after 90 mins by liquid scintillation counting method
Settings: not given

Question: For `CCCCCCC(C)(C)c1cc(OC)c2c(c1)OC(C)(C)c1cn[nH]c1-2`, which Ki is on record?
Answer: 87.1 nM

Question: With `CCCCCCC(C)(C)c1cc(OC)c2c(c1)OC(C)(C)c1cnn(-c3ccc(Cl)c(Cl)c3)c1-2` as the molecule, how does the Ki read?
Answer: 2260 nM

Question: Which Ki does the source give for `CCCCCCC(C)(C)c1cc(OCCCO)c2c(c1)OC(C)(C)c1cnn(-c3ccc(Cl)c(Cl)c3)c1-2` here?
Answer: > 40000 nM

Question: With `CCCCCCC(C)(C)c1cc(OCc2ccccc2)c2c(c1)OC(C)(C)c1cnn(CC)c1-2` as the molecule, how does the Ki read?
Answer: 296 nM

Question: For `CCCCCCC(C)(C)c1cc(OCCO)c2c(c1)OC(C)(C)c1cn(CC)nc1-2`, which Ki is on record?
Answer: 211 nM

Question: With `CCCCCCC(C)(C)c1cc(O)c2c(c1)OC(C)(C)c1cnn(-c3cccc(OC)c3)c1-2` as the molecule, how does the Ki read?
Answer: 562 nM

Question: With `CCCCCCC(C)(C)c1cc(OCc2ccccc2)c2c(c1)OC(C)(C)c1cnn(-c3ccc(Cl)cc3Cl)c1-2` as the molecule, how does the Ki read?
Answer: > 40000 nM

Question: With `CCCCCCC(C)(C)c1cc(OCC)c2c(c1)OC(C)(C)c1cnn(-c3ccc(Cl)c(Cl)c3)c1-2` as the molecule, how does the Ki read?
Answer: 3540 nM

Question: Which Ki does the source give for `CCCCCCC(C)(C)c1cc(OCCCBr)c2c(c1)OC(C)(C)c1cn(CC)nc1-2` here?
Answer: 87.1 nM

Question: With `CCCCCCC(C)(C)c1cc(O)c2c(c1)OC(C)(C)c1cnn(-c3cc(F)cc(F)c3)c1-2` as the molecule, how does the Ki read?
Answer: > 40000 nM

Question: With `CCCCCCC(C)(C)c1cc(OCCCO)c2c(c1)OC(C)(C)c1cn(C)nc1-2` as the molecule, how does the Ki read?
Answer: 364 nM

Question: With `CCCCCCC(C)(C)c1cc(OCc2ccccc2)c2c(c1)OC(C)(C)c1cn(C)nc1-2` as the molecule, how does the Ki read?
Answer: 209 nM

Question: Which Ki does the source give for `CCCCCCC(C)(C)c1cc(OCc2ccccc2)c2c(c1)OC(C)(C)c1cnn(-c3ccc(Cl)c(Cl)c3)c1-2` here?
Answer: 3740 nM

Question: With `CCCCCCC(C)(C)c1cc(OCCCO)c2c(c1)OC(C)(C)c1cnn(-c3ccc(Cl)cc3Cl)c1-2` as the molecule, how does the Ki read?
Answer: > 40000 nM

Question: For `CCCCCCC(C)(C)c1cc(O)c2c(c1)OC(C)(C)c1cnn(C3CCCCC3)c1-2`, which Ki is on record?
Answer: 53.7 nM

Question: For `CCCCCCC(C)(C)c1cc2c(c3c1CCCO3)-c1c(cnn1CC)C(C)(C)O2`, which Ki is on record?
Answer: 564 nM

Question: Which Ki does the source give for `CCCCCCC(C)(C)c1cc(OCc2ccccc2)c2c(c1)OC(C)(C)c1cn(CC)nc1-2` here?
Answer: 212 nM

Question: For `CCCCCCC(C)(C)c1cc(O)c2c(c1)OC(C)(C)c1cn(CO)nc1-2`, which Ki is on record?
Answer: 59.4 nM

Question: With `CCCCCCC(C)(C)c1cc(OCCCO)c2c(c1)OC(C)(C)c1cnn(CC)c1-2` as the molecule, how does the Ki read?
Answer: 440 nM

Question: For `CCCCCCC(C)(C)c1cc(OC)c2c(c1)OC(C)(C)c1cnn(-c3ccc(Cl)cc3Cl)c1-2`, which Ki is on record?
Answer: 1490 nM

Same assay, conditions: hek293

Question: For `CCCCCCC(C)(C)c1cc(O)c2c(c1)OC(C)(C)c1cnn(-c3ccc(Cl)c(Cl)c3)c1-2`, which Ki is on record?
Answer: 270 nM

Target: Cannabinoid receptor 1 (Homo sapiens, UniProt P21554)
Sequence (P21554 whole entry): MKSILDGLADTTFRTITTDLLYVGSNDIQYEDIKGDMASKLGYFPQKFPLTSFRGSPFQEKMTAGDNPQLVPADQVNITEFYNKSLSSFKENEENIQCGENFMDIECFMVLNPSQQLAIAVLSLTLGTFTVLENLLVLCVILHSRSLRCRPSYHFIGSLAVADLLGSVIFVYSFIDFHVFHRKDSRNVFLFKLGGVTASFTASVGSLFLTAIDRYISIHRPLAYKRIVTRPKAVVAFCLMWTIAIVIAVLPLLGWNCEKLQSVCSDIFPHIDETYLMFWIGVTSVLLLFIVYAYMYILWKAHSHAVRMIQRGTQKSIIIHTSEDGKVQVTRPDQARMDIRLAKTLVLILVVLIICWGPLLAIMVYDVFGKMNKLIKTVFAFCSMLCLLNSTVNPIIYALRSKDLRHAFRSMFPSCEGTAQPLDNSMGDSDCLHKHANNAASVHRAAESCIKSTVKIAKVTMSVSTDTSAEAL
Assay: biochemical
Type: cell-based, HEK293
Settings: not given

Question: Which Ki does the source give for `CCCCCCC(C)(C)c1cc(OC)c2c(c1)OC(C)(C)c1cn[nH]c1-2` here?
Answer: 272 nM

Question: With `CCCCCCC(C)(C)c1cc(OC)c2c(c1)OC(C)(C)c1cnn(-c3ccc(Cl)c(Cl)c3)c1-2` as the molecule, how does the Ki read?
Answer: 2320 nM

Question: For `CCCCCCC(C)(C)c1cc(OCCCO)c2c(c1)OC(C)(C)c1cnn(-c3ccc(Cl)c(Cl)c3)c1-2`, which Ki is on record?
Answer: > 40000 nM

Question: Which Ki does the source give for `CCCCCCC(C)(C)c1cc(OCc2ccccc2)c2c(c1)OC(C)(C)c1cnn(CC)c1-2` here?
Answer: 614 nM

Question: Which Ki does the source give for `CCCCCCC(C)(C)c1cc(OCCO)c2c(c1)OC(C)(C)c1cn(CC)nc1-2` here?
Answer: 6510 nM

Question: For `CCCCCCC(C)(C)c1cc(O)c2c(c1)OC(C)(C)c1cnn(-c3cccc(OC)c3)c1-2`, which Ki is on record?
Answer: 6440 nM

Question: With `CCCCCCC(C)(C)c1cc(OCc2ccccc2)c2c(c1)OC(C)(C)c1cnn(-c3ccc(Cl)cc3Cl)c1-2` as the molecule, how does the Ki read?
Answer: > 40000 nM

Question: For `CCCCCCC(C)(C)c1cc(OCC)c2c(c1)OC(C)(C)c1cnn(-c3ccc(Cl)c(Cl)c3)c1-2`, which Ki is on record?
Answer: > 40000 nM

Question: For `CCCCCCC(C)(C)c1cc(OCCCBr)c2c(c1)OC(C)(C)c1cn(CC)nc1-2`, which Ki is on record?
Answer: 657 nM

Question: With `CCCCCCC(C)(C)c1cc(O)c2c(c1)OC(C)(C)c1cnn(-c3cc(F)cc(F)c3)c1-2` as the molecule, how does the Ki read?
Answer: > 40000 nM

Question: For `CCCCCCC(C)(C)c1cc(OCCCO)c2c(c1)OC(C)(C)c1cn(C)nc1-2`, which Ki is on record?
Answer: > 40000 nM

Question: For `CCCCCCC(C)(C)c1cc(OCc2ccccc2)c2c(c1)OC(C)(C)c1cn(C)nc1-2`, which Ki is on record?
Answer: 702 nM

Question: With `CCCCCCC(C)(C)c1cc(OCc2ccccc2)c2c(c1)OC(C)(C)c1cnn(-c3ccc(Cl)c(Cl)c3)c1-2` as the molecule, how does the Ki read?
Answer: > 40000 nM

Question: With `CCCCCCC(C)(C)c1cc(OCCCO)c2c(c1)OC(C)(C)c1cnn(-c3ccc(Cl)cc3Cl)c1-2` as the molecule, how does the Ki read?
Answer: > 40000 nM

Question: Which Ki does the source give for `CCCCCCC(C)(C)c1cc(O)c2c(c1)OC(C)(C)c1cnn(C3CCCCC3)c1-2` here?
Answer: 1140 nM

Question: For `CCCCCCC(C)(C)c1cc2c(c3c1CCCO3)-c1c(cnn1CC)C(C)(C)O2`, which Ki is on record?
Answer: > 10000 nM

Question: Which Ki does the source give for `CCCCCCC(C)(C)c1cc(OCc2ccccc2)c2c(c1)OC(C)(C)c1cn(CC)nc1-2` here?
Answer: 671 nM

Question: For `CCCCCCC(C)(C)c1cc(O)c2c(c1)OC(C)(C)c1cn(CO)nc1-2`, which Ki is on record?
Answer: 218 nM

Question: With `CCCCCCC(C)(C)c1cc(OCCCO)c2c(c1)OC(C)(C)c1cnn(CC)c1-2` as the molecule, how does the Ki read?
Answer: 1610 nM

Question: Which Ki does the source give for `CCCCCCC(C)(C)c1cc(OC)c2c(c1)OC(C)(C)c1cnn(-c3ccc(Cl)cc3Cl)c1-2` here?
Answer: 1690 nM

Same assay, conditions: hek293

Question: For `CCCCCCC(C)(C)c1cc(O)c2c(c1)OC(C)(C)c1cnn(-c3ccc(Cl)c(Cl)c3)c1-2`, which Ki is on record?
Answer: 514 nM

Question: Which Ki does the source give for `CCCCCCC(C)(C)c1cc(O)c2c(c1)OC(C)(C)c1cnn(CC)c1-2` here?
Answer: 4.5 nM

Question: For `CCCCCCC(C)(C)c1cc(O)c2c(c1)OC(C)(C)c1cnn(-c3ccc(Cl)cc3Cl)c1-2`, which Ki is on record?
Answer: 5.2 nM

Organism: Homo sapiens
Assay: Selectivity ratio of Ki for human CB1 receptor to Ki for human CB2 receptor
Settings: not given
How it was run: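 Membranes from cells transfected with hCB1 (8 μg/well; Tris 50 mM, MgCl2 5 mM, EDTA 2.5 mM, BSA 0.5 mg/mL, pH 7.4) or hCB2 (4 μg/well; EGTA 2.5 mM, BSA 1 mg/mL, pH 7.5); [3H]CP55940, 90 min at 30 °C. […] Nonspecific binding 10 μM WIN55212-2; GF/C filtration, scintillation; ≥3 experiments in triplicate.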

Question: For `CCCCCCC(C)(C)c1cc(O)c2c(c1)OC(C)(C)c1cnn(-c3ccc(Cl)c(Cl)c3)c1-2`, which Ratio Ki is on record?
Answer: 1.9

Question: With `CCCCCCC(C)(C)c1cc(OC)c2c(c1)OC(C)(C)c1cn[nH]c1-2` as the molecule, how does the Ratio Ki read?
Answer: 3.1

Question: For `CCCCCCC(C)(C)c1cc(OCc2ccccc2)c2c(c1)OC(C)(C)c1cnn(CC)c1-2`, which Ratio Ki is on record?
Answer: 2

Question: For `CCCCCCC(C)(C)c1cc(OCCO)c2c(c1)OC(C)(C)c1cn(CC)nc1-2`, which Ratio Ki is on record?
Answer: 31

Question: With `CCCCCCC(C)(C)c1cc(O)c2c(c1)OC(C)(C)c1cnn(-c3cccc(OC)c3)c1-2` as the molecule, how does the Ratio Ki read?
Answer: 11.5

Question: With `CCCCCCC(C)(C)c1cc(OCC)c2c(c1)OC(C)(C)c1cnn(-c3ccc(Cl)c(Cl)c3)c1-2` as the molecule, how does the Ratio Ki read?
Answer: > 11.3

Question: With `CCCCCCC(C)(C)c1cc(OCCCBr)c2c(c1)OC(C)(C)c1cn(CC)nc1-2` as the molecule, how does the Ratio Ki read?
Answer: 7.5

Question: With `CCCCCCC(C)(C)c1cc(OCCCO)c2c(c1)OC(C)(C)c1cn(C)nc1-2` as the molecule, how does the Ratio Ki read?
Answer: > 110

Question: With `CCCCCCC(C)(C)c1cc(OCc2ccccc2)c2c(c1)OC(C)(C)c1cn(C)nc1-2` as the molecule, how does the Ratio Ki read?
Answer: 3.3

Question: For `CCCCCCC(C)(C)c1cc(OCc2ccccc2)c2c(c1)OC(C)(C)c1cnn(-c3ccc(Cl)c(Cl)c3)c1-2`, which Ratio Ki is on record?
Answer: > 10.7

Question: Which Ratio Ki does the source give for `CCCCCCC(C)(C)c1cc(O)c2c(c1)OC(C)(C)c1cnn(C3CCCCC3)c1-2` here?
Answer: 21.5

Question: Which Ratio Ki does the source give for `CCCCCCC(C)(C)c1cc2c(c3c1CCCO3)-c1c(cnn1CC)C(C)(C)O2` here?
Answer: > 17.7

Question: Which Ratio Ki does the source give for `CCCCCCC(C)(C)c1cc(OCc2ccccc2)c2c(c1)OC(C)(C)c1cn(CC)nc1-2` here?
Answer: 3.1

Question: For `CCCCCCC(C)(C)c1cc(O)c2c(c1)OC(C)(C)c1cn(CO)nc1-2`, which Ratio Ki is on record?
Answer: 3.7

Question: With `CCCCCCC(C)(C)c1cc(OCCCO)c2c(c1)OC(C)(C)c1cnn(CC)c1-2` as the molecule, how does the Ratio Ki read?
Answer: 3.6

Target: T1, Cannabinoid receptor 2
Assay: Agonist activity at human CB2 receptor expressed in HEK293 cell membranes assessed as inhibition of forskolin-stimulated cAMP accumulation after 60 mins by HTRF assay
Type: functional, cell-based
Settings: not given

Question: Which Emax does the source give for `CCCC(C)(C)c1ccc2c(c1)OC(C)(C)[C@@H]1CC=C(C)C[C@@H]21` here?
Answer: 98%

Question: What about the IC50 of the same molecule?
Answer: 81.8 nM
